ChEMBL document CHEMBL4513216, “Probing the Open Global Health Chemical Diversity Library for Multistage-Active Starting Points for Next-Generation Antimalarials” (ACS Infect Dis, 2020)

Experiment: Toxicity liver stage against HepG2, at 10uM
Assay type: cell-based
Parameters: test concentration 10 uM, cell line HepG2-A16-CD81EGFP
Conditions: human, HepG2-A16-CD81EGFP cells; read-out: INHIBITION
Procedure, shortened: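 Uninfected HepG2-A16-CD81EGFP cells, 3 × 10^3 per well, 1536-well, plated on prespotted compound at 10 μM final, parasite-free screening media added to match infected plates; puromycin 10 μM positive, DMSO 0.5% negative; run in parallel with 48 h PbLuc assay at 37 °C, 5% CO2; viability by CellTiter-Glo luminescence, normalized to controls.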
For `Cc1cc(CNC2(c3ccccc3F)CC2)no1`, the cytotoxicity at 10 µM was 5.71%.
`Cc1cnn(CCCNC(=O)NCCS(=O)(=O)Nc2ccccc2)c1` showed a cytotoxicity at 10 µM of 1.07%.
Molecule `Cc1ccccc1-c1cc(NC(=O)Cn2ccccc2=O)n(C)n1` has a cytotoxicity at 10 µM of 3.8%.
`CC1COCCN1C(=O)NCCn1ccnc1` (configuration not stated) showed a cytotoxicity at 10 µM of -50.4%.
`CCNC(=O)C1CCCN(C(=O)Nc2cc(C#N)ccc2OCC)C1` (configuration not stated) showed a cytotoxicity at 10 µM of -1.71%.
In the case of `CN(C)CCn1c(=O)oc2ccc(NC(=O)CC(C)(C)C)cc21`, the cytotoxicity at 10 µM is reported as -2.28%.
For `CCN(C)c1ccc(C(=O)N(CCOC)Cc2ccccn2)cc1`, the cytotoxicity at 10 µM was -3.96%.
Work on `CCC(=O)NCc1cc(Br)c(OC)c(OC)c1` yielded a cytotoxicity at 10 µM of -0.0582%.
`CN(C)c1ccc(C(=O)NCC2(O)CCOCC2)cc1` gave a cytotoxicity at 10 µM of -3.34%.
`CC(NC(=O)C1=NN(C)C(=O)CC1)c1ccc(Cl)cc1Cl` (configuration not stated) showed a cytotoxicity at 10 µM of -10.4%.
Work on `CCc1ccc(CNC(=O)NC(C)CN2CCOCC2)s1` (configuration not stated) yielded a cytotoxicity at 10 µM of -1.84%.
Work on `NC(=O)c1ccc(CN2CCCC(N3CCCC3)C2)cc1` (configuration not stated) yielded a cytotoxicity at 10 µM of -3.63%.
For `CC(C)CNC(=O)C1=NOC2(CCN(Cc3ccoc3)C2)C1` (configuration not stated), the cytotoxicity at 10 µM was -3.42%.
In the case of `CC(C)n1cc(-c2nc3cc(S(=O)(=O)N4CCCC4)ccc3n2C)cn1`, the cytotoxicity at 10 µM is reported as 1.12%.
Work on `Cc1c[nH]c(CN2CCOC(c3ccc(F)cc3)C2)c(C)c1=O` (configuration not stated) yielded a cytotoxicity at 10 µM of -1.82%.
`CCCc1ccc(CN2CCN(C(=O)N(C)C)[C@@H]3CS(=O)(=O)C[C@@H]32)o1` gave a cytotoxicity at 10 µM of 8.69%.
With `Cc1nc(N2CCCC(OCc3ccccn3)C2)c2c(C)noc2n1` (configuration not stated) the cytotoxicity at 10 µM was 0.622%.
With `CCc1ccc(CNC[C@H]2C[C@@H](CO)N(C)[C@H]2c2ccccc2F)o1` the cytotoxicity at 10 µM was -3.09%.
`O=C(CCN1CCCO1)N1CCCC(CO)(CCCc2ccccc2)C1` (configuration not stated) gave a cytotoxicity at 10 µM of 2.76%.
For `CCCc1ccc(CN2CCN(c3ncccn3)[C@@H]3CS(=O)(=O)C[C@@H]32)o1`, the cytotoxicity at 10 µM was 1.66%.
For `CCCn1c(C)c(CC(=O)NCCNC(C)=O)c2c1CC(C)(C)CC2=O`, the cytotoxicity at 10 µM was 6.2%.
`Cc1c[nH]c(C(=O)N2CCCC2c2ccc(C(=O)N3CCSCC3)s2)n1` (configuration not stated) gave a cytotoxicity at 10 µM of 2.73%.
With `Cc1oc(-c2ccoc2)nc1CN1CCC[C@H]1CO` the cytotoxicity at 10 µM was -16.5%.
For `CC(C)c1noc(CN(C)C(=O)C2COc3ccccc3C2)n1` (configuration not stated), the cytotoxicity at 10 µM was 2.77%.
`CCc1cnc(NCC(CC)N2CCOCC2)nc1` (configuration not stated) showed a cytotoxicity at 10 µM of 12.8%.
Work on `COc1ccccc1S(=O)(=O)N1CCC2(CC1)OCCCC2O` (configuration not stated) yielded a cytotoxicity at 10 µM of 0.0773%.
Work on `CCN1CCn2nc(CCC(=O)N3CCCC3)cc2C1` yielded a cytotoxicity at 10 µM of 0.685%.
Molecule `CCN(CC)CC(=O)N(C)C(c1cccc(F)c1)c1ccccn1` (configuration not stated) has a cytotoxicity at 10 µM of -6.54%.
`CCN(Cc1ccc2c(c1)OCO2)S(=O)(=O)N(C)C(C)C` showed a cytotoxicity at 10 µM of 8.55%.
For `COC(=O)C(NC(=O)CCc1ccco1)c1cc(F)ccc1F` (configuration not stated), the cytotoxicity at 10 µM was -0.448%.
Work on `CN(Cc1cccs1)C(=O)CN1CCCC(Cn2cncn2)C1` (configuration not stated) yielded a cytotoxicity at 10 µM of -3.95%.
Work on `CN(C)c1cc(C(=O)N2CCCC2)ccn1` yielded a cytotoxicity at 10 µM of -4.1%.
With `CC(C(=O)N1CCCN(Cc2cscn2)CC1)N1CCOCC1` (configuration not stated) the cytotoxicity at 10 µM was -11.4%.
For `Cn1cc(C#N)c(=O)n(CC(O)c2ccccc2F)c1=O` (configuration not stated), the cytotoxicity at 10 µM was -11%.
`O=C(NCCCOCC1CC1)Nc1ccc(-n2cncn2)c(F)c1` gave a cytotoxicity at 10 µM of -0.132%.
Work on `CCN(CC1COc2ccccc2O1)C(=O)CCn1cncn1` (configuration not stated) yielded a cytotoxicity at 10 µM of -9.21%.
`Cc1nc(-c2ccsc2)ccc1C(=O)NC(C)CN1CCOCC1` (configuration not stated) gave a cytotoxicity at 10 µM of -13.8%.
Work on `Cc1ccccc1CN(C)C(=O)CN1CCOC(Cn2cccn2)C1` (configuration not stated) yielded a cytotoxicity at 10 µM of -5.1%.
`Cc1cc(C)n(CC2CCCN2Cc2cscn2)n1` (configuration not stated) showed a cytotoxicity at 10 µM of -7.65%.
In the case of `Cc1cccc(CC(=O)NCCCOC(C)C)c1`, the cytotoxicity at 10 µM is reported as -2.25%.
With `CC(C)Oc1ccc(CNC(=O)CC(F)(F)F)cc1F` the cytotoxicity at 10 µM was -1.08%.
Work on `CC(C)(O)CN1CCN(C(=O)c2cccnc2O)CC1` yielded a cytotoxicity at 10 µM of -21.7%.
For `COCCN1CCC(CNC(=O)C2(c3cccc(C)c3)CC2)CC1`, the cytotoxicity at 10 µM was -1.88%.
`CC(C)OCCCNC(=O)c1ccc(-c2ccco2)[nH]c1=O` gave a cytotoxicity at 10 µM of -4.45%.
For `O=C(CCc1cccc(C2CCNCC2)n1)N1CCCCC1`, the cytotoxicity at 10 µM was -4.78%.
In the case of `O=C(NCc1cccs1)c1nc2c(o1)CN(C(=O)c1cccnc1)C2`, the cytotoxicity at 10 µM is reported as -6.04%.
Work on `CN(Cc1cncnc1)[C@H]1CN(CC2CC2)[C@@H]2CCCO[C@@H]21` yielded a cytotoxicity at 10 µM of -9.87%.
In the case of `CN(C)Cc1nnc2n1CCN(c1cnccn1)CC2`, the cytotoxicity at 10 µM is reported as -10.8%.
`c1ccc(OC[C@]23COC[C@H]2CN(C2CCOCC2)C3)nc1` showed a cytotoxicity at 10 µM of -2.6%.
Molecule `CN(C)CCN1CCN(Cc2cccc(C#N)c2)Cc2cccnc21` has a cytotoxicity at 10 µM of -1.57%.
For `Fc1cccc(-c2c[nH]c(C3CCCN3)n2)c1` (configuration not stated), the cytotoxicity at 10 µM was -5.93%.
In the case of `CCC1=N[C@@]2(CC[C@@H]3CN(CC(=O)N(C)C)C[C@@H]32)C(=O)N1CC1CC1`, the cytotoxicity at 10 µM is reported as -3.5%.
`O=C(NC1CC1)N1Cc2[nH]nc(COc3cccnc3)c2C1` showed a cytotoxicity at 10 µM of 4.77%.
Molecule `COCC(=O)NCC1Cn2nnc(-c3ccncc3)c2CO1` (configuration not stated) has a cytotoxicity at 10 µM of 8.22%.
Molecule `CN1CC(=O)N(c2cccc(F)c2)CC12CCN(CC1CCOCC1)C2` (configuration not stated) has a cytotoxicity at 10 µM of 0.887%.
Work on `CC(C)NC(=O)[C@H]1C[C@@H]2[C@@H](C1)OCCN2Cc1cnn(C)c1` yielded a cytotoxicity at 10 µM of 5.68%.
`O=C(CC1CCC2(CC1)CCN(Cc1cccnc1)CC2)N1CC=CC1` gave a cytotoxicity at 10 µM of -2.13%.
